# Test results published in ChEMBL document CHEMBL5724801, “EUbOPEN Chemogenomics Library - Multiplex” (2024).
# Several values for one entry are separate records, joined by “and”; a condition that tells them apart may be missing. Identical values can stand only once.
# Tested on: U2OS
# Test: Multiplex assay against U2OS
# Type: toxicity, cell-based
# Conditions: human
# Outline: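 Phenotypes for tubulin, mitochondrial mass and membrane permeability are expressed as per cents of healthy-nucleus cells. Cells were stained live at seeding with Hoechst33342, BioTracker Green Microtubule Cytoskeleton Dye, MitoTracker Red and Annexin V Alexa Fluor 680, then imaged after compound addition on a CQ1 microscope at 37°C and 5% CO2. Machine-learning gating in CellPathfinder separated Hoechst high-intensity objects from normal cells, divided normal cells by nuclear state (healthy, pyknosed, fragmented) and divided pyknosed cells into mitotic or apoptotic.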
# [1] = 12 h, 1 µM, compound concentration 1 uM
# [2] = 12 h, 10 µM, compound concentration 10 uM
# [3] = 24 h, 1 µM, compound concentration 1 uM
# [4] = 24 h, 10 µM, compound concentration 10 uM
# [5] = 48 h, 1 µM, compound concentration 1 uM
# [6] = 48 h, 10 µM, compound concentration 10 uM
structure (smiles),measurement,setting,value
CN[C@@H](C)C(=O)N[C@H](C(=O)N1CCC[C@H]1C(=O)Nc1snnc1-c1ccccc1)C1CCCCC1 [GDC-0152],Population Apoptotic (%),[1],60% and 89%
same,Population Fragmented Nuclei (%),[1],25% and 21%
same,Population Healthy Nuclei (%),[1],61% and 60%
same,Population Hoechst High Intensity Objects (%),[1],5% and 11%
same,Population Membrane Permeable-Phenotype (%),[1],51% and 50%
same,Population Mitochondria Different-Phenotype (%),[1],24% and 38%
same,Population Normal (%),[1],94% and 88%
same,Population Pyknosed Nuclei (%),[1],13% and 17%
same,Population Tubulin-Different-Phenotype (%),[1],47% and 52%
same,Total Cell Count,[1],176 and 121
same,Population Apoptotic (%),[2],72% and 70%
same,Population Fragmented Nuclei (%),[2],39% and 18%
same,Population Healthy Nuclei (%),[2],44% and 65%
same,Population Hoechst High Intensity Objects (%),[2],4% and 5%
same,Population Membrane Permeable-Phenotype (%),[2],65% and 73%
same,Population Mitochondria Different-Phenotype (%),[2],61% and 70%
same,Population Mitotic Cells (%),[2],27% and 29%
same,Population Normal (%),[2],95% and 94%
same,Population Pyknosed Nuclei (%),[2],16% and 15%
same,Population Tubulin-Different-Phenotype (%),[2],76% and 91%
same,Total Cell Count,[2],208 and 114
same,Population Apoptotic (%),[3],72% and 85%
same,Population Fragmented Nuclei (%),[3],21% and 34%
same,Population Healthy Nuclei (%),[3],55% and 44%
same,Population Hoechst High Intensity Objects (%),[3],5% and 8%
same,Population Membrane Permeable-Phenotype (%),[3],20% and 25%
same,Population Mitochondria Different-Phenotype (%),[3],18% and 28%
same,Population Mitotic Cells (%),[3],27% and 14%
same,Population Normal (%),[3],94% and 91%
same,Population Pyknosed Nuclei (%),[3],23% and 21%
same,Population Tubulin-Different-Phenotype (%),[3],19% and 27%
same,Total Cell Count,[3],196 and 144
same,Population Apoptotic (%),[4],68% and 92%
same,Population Fragmented Nuclei (%),[4],36% and 20%
same,Population Healthy Nuclei (%),[4],43% and 40%
same,Population Hoechst High Intensity Objects (%),[4],3% and 10%
same,Population Membrane Permeable-Phenotype (%),[4],53% and 59%
same,Population Mitochondria Different-Phenotype (%),[4],59% and 65%
same,Population Normal (%),[4],96% and 89%
same,Population Pyknosed Nuclei (%),[4],20% and 38%
same,Population Tubulin-Different-Phenotype (%),[4],59% and 81%
same,Total Cell Count,[4],220 and 121
same,Population Apoptotic (%),[5],93% and 88%
same,Population Fragmented Nuclei (%),[5],35%
same,Population Healthy Nuclei (%),[5],32% and 30%
same,Population Hoechst High Intensity Objects (%),[5],8%
same,Population Membrane Permeable-Phenotype (%),[5],16% and 38%
same,Population Mitochondria Different-Phenotype (%),[5],12% and 17%
same,Population Mitotic Cells (%),[5],6% and 11%
same,Population Normal (%),[5],91%
same,Population Pyknosed Nuclei (%),[5],32% and 34%
same,Population Tubulin-Different-Phenotype (%),[5],9% and 27%
same,Total Cell Count,[5],246 and 170
same,Population Apoptotic (%),[6],100% and 98%
same,Population Fragmented Nuclei (%),[6],47% and 45%
same,Population Healthy Nuclei (%),[6],22% and 8%
same,Population Hoechst High Intensity Objects (%),[6],11% and 14%
same,Population Membrane Permeable-Phenotype (%),[6],39% and 80%
same,Population Mitochondria Different-Phenotype (%),[6],39% and 50%
same,Population Mitotic Cells (%),[6],0% and 1%
same,Population Normal (%),[6],88% and 85%
same,Population Pyknosed Nuclei (%),[6],29% and 45%
same,Population Tubulin-Different-Phenotype (%),[6],43% and 80%
same,Total Cell Count,[6],246 and 138
CC[C@H](Nc1ncnc2[nH]cnc12)c1nc2cccc(F)c2c(=O)n1-c1ccccc1 [IDELALISIB],Population Apoptotic (%),[1],50% and 55%
same,Population Fragmented Nuclei (%),[1],1.02% and 4.85%
same,Population Healthy Nuclei (%),[1],88.24% and 85.44%
same,Population Hoechst High Intensity Objects (%),[1],0%
same,Population Membrane Permeable-Phenotype (%),[1],1.45% and 1.7%
same,Population Mitochondria Different-Phenotype (%),[1],0.29% and 7.39%
same,Population Mitotic Cells (%),[1],50% and 45%
same,Population Normal (%),[1],100%
same,Population Pyknosed Nuclei (%),[1],10.74% and 9.71%
same,Population Tubulin-Different-Phenotype (%),[1],3.19% and 1.14%
same,Total Cell Count,[1],391 and 206
same,Population Apoptotic (%),[2],33.33% and 37.5%
same,Population Fragmented Nuclei (%),[2],1.17% and 2.76%
same,Population Healthy Nuclei (%),[2],86.55% and 75.17%
same,Population Hoechst High Intensity Objects (%),[2],0%
same,Population Membrane Permeable-Phenotype (%),[2],10.47% and 14.68%
same,Population Mitotic Cells (%),[2],66.67% and 62.5%
same,Population Normal (%),[2],100%
same,Population Pyknosed Nuclei (%),[2],12.28% and 22.07%
same,Total Cell Count,[2],342 and 145
same,Population Apoptotic (%),[3],46.94% and 30.77%
same,Population Fragmented Nuclei (%),[3],1.87% and 2.83%
same,Population Healthy Nuclei (%),[3],88.97% and 86.64%
same,Population Hoechst High Intensity Objects (%),[3],0% and 0.4%
same,Population Membrane Permeable-Phenotype (%),[3],0.84% and 2.34%
same,Population Mitochondria Different-Phenotype (%),[3],0.21% and 5.14%
same,Population Mitotic Cells (%),[3],53.06% and 69.23%
same,Population Normal (%),[3],100% and 99.6%
same,Population Pyknosed Nuclei (%),[3],9.16% and 10.53%
same,Population Tubulin-Different-Phenotype (%),[3],1.68% and 0.47%
same,Total Cell Count,[3],535 and 248
same,Population Apoptotic (%),[4],44.64% and 41.38%
same,Population Fragmented Nuclei (%),[4],2.79% and 2.6%
same,Population Healthy Nuclei (%),[4],84.19% and 78.57%
same,Population Hoechst High Intensity Objects (%),[4],0%
same,Population Membrane Permeable-Phenotype (%),[4],7.73% and 14.88%
same,Population Mitotic Cells (%),[4],55.36% and 58.62%
same,Population Normal (%),[4],100%
same,Population Pyknosed Nuclei (%),[4],13.02% and 18.83%
same,Population Tubulin-Different-Phenotype (%),[4],12.15% and 4.13%
same,Total Cell Count,[4],430 and 154
same,Population Apoptotic (%),[5],46.67% and 39.53%
same,Population Fragmented Nuclei (%),[5],2.53% and 4.9%
same,Population Healthy Nuclei (%),[5],87.97% and 84.56%
same,Population Hoechst High Intensity Objects (%),[5],0%
same,Population Membrane Permeable-Phenotype (%),[5],0.84% and 3.48%
same,Population Mitochondria Different-Phenotype (%),[5],0.12% and 3.48%
same,Population Mitotic Cells (%),[5],53.33% and 60.47%
same,Population Normal (%),[5],100%
same,Population Pyknosed Nuclei (%),[5],9.49% and 10.54%
same,Population Tubulin-Different-Phenotype (%),[5],1.08% and 1.16%
same,Total Cell Count,[5],948 and 408
same,Population Apoptotic (%),[6],55.68% and 62.86%
same,Population Fragmented Nuclei (%),[6],2.47% and 5.05%
same,Population Healthy Nuclei (%),[6],84.72% and 78.9%
same,Population Hoechst High Intensity Objects (%),[6],0%
same,Population Membrane Permeable-Phenotype (%),[6],3.78% and 8.72%
same,Population Mitotic Cells (%),[6],44.32% and 37.14%
same,Population Normal (%),[6],100%
same,Population Pyknosed Nuclei (%),[6],12.81% and 16.06%
same,Population Tubulin-Different-Phenotype (%),[6],5.33% and 5.23%
